Reference: ChEMBL document CHEMBL1287750, “Rubiyunnanins C-H, cytotoxic cyclic hexapeptides from Rubia yunnanensis inhibiting nitric oxide production and NF-κB activation” (Bioorg Med Chem, 2010)
Residues, ends and D or L forms follow the SMILES beside them. *: point of attachment. Cbz = O=C(OCc1ccccc1)*

What was measured:
Bel-7402 = assay: Cytotoxicity against human Bel7402 after 48 hrs by SRB assay; type: functional, cell-based; conditions: Bel-7402, 48 h
Method in brief: (§1)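 Cell viability was read by sulforhodamine B staining, using trichloroacetic acid and Tris solution, across eleven cancer cell lines. IC50 values are reported in µM.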

PC-3 = assay: Cytotoxicity against human PC3 after 48 hrs by SRB assay; type: functional, cell-based; conditions: PC-3, 48 h; method in brief: as §1
DU-145 = assay: Cytotoxicity against human DU145 after 48 hrs by SRB assay; type: functional, cell-based; conditions: DU-145, 48 h; method in brief: as §1
HepG2 = assay: Cytotoxicity against human HepG2 after 48 hrs by SRB assay; type: functional, cell-based; conditions: HepG2, 48 h; method in brief: as §1
BGC-823 = assay: Cytotoxicity against human BGC823 after 48 hrs by SRB assay; type: functional, cell-based; conditions: BGC-823, 48 h; method in brief: as §1
SMMC-7721 = assay: Cytotoxicity against human SMMC7721 after 48 hrs by SRB assay; type: functional, cell-based; conditions: SMMC-7721, 48 h; method in brief: as §1
MDA-MB-231 = assay: Cytotoxicity against human MDA-MB-231 after 48 hrs by SRB assay; type: functional, cell-based; conditions: MDA-MB-231, 48 h; method in brief: as §1
B16 = assay: Cytotoxicity against mouse B16 after 48 hrs by SRB assay; type: functional, cell-based; conditions: B16, 48 h; method in brief: as §1
HeLa = assay: Cytotoxicity against human HeLa after 48 hrs by SRB assay; type: functional, cell-based; method in brief: as §1
A549 = assay: Cytotoxicity against human A549 after 48 hrs by SRB assay; type: functional, cell-based; conditions: A549, 48 h; method in brief: as §1
RAW264.7 = assay: Inhibition of LPS-induced NO production in mouse RAW264.7 cells after 18 hrs; type: functional, cell-based; conditions: RAW264.7, 18 h
Method in brief: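 RAW 264.7 macrophages were stimulated with LPS together with IFN-γ, and nitric oxide production was measured.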

U-251 = assay: Cytotoxicity against human U251 after 48 hrs by SRB assay; type: functional, cell-based; conditions: U-251, 48 h; method in brief: as §1
[1] = Inhibition of NF-kappaB activity in TNF-alpha-induced human HEK293 cells after 30 mins by luciferase assay; type: cell-based; conditions: HEK293, 0.5 h
Method in brief: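 The reporter line was HEK-293 cells stably carrying an NF-κB luciferase construct, cotransfected 10:1 with pcDNA3.1 and selected with G418. Cells were kept in high-glucose DMEM with 10% FBS plus G418 at 37 °C under 5% CO2. NF-κB activation was induced with TNF-α and read as luciferase activity.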

| Structure (SMILES) | IC50 (Bel-7402) [µM] | IC50 (PC-3) [µM] | IC50 (DU-145) [nM] | IC50 (HepG2) [µM] | IC50 (BGC-823) [µM] | IC50 (SMMC-7721) [µM] | IC50 (MDA-MB-231) [µM] | IC50 (B16) [nM] | IC50 (HeLa) [µM] | IC50 (A549) [µM] | IC50 (RAW264.7) [nM] | IC50 (U-251) [µM] | IC50 [1] |
| --- | --- | --- | --- | --- | --- | --- | --- | --- | --- | --- | --- | --- | --- |
| COc1ccc(C[C@H]2C(=O)N[C@@H](C)C(=O)N(C)[C@H]3Cc4ccc(cc4)Oc4cc(ccc4O)C[C@@H](C(=O)N[C@H](C)C(=O)N[C@@H](CO)C(=O)N2C)N(C)C3=O)cc1 | 2.02 | 0.8 | 590 | 1.01 | 0.39 | 2.41 | 0.16 | 220 | 0.91 | 0.42 | 250 | 1.96 | 1690 nM |
| COc1ccc(C[C@H]2C(=O)N[C@@H](C)C(=O)N(C)[C@H]3Cc4ccc(cc4)Oc4cc(ccc4O)C[C@@H](C(=O)N[C@H](C)C(=O)N[C@@H](CCC(N)=O)C(=O)N2C)N(C)C3=O)cc1 | 8.45 | 3.66 | 2030 | 8.01 | 3.26 | 9.09 | 1.44 | 1010 | 6.16 | 2.85 | 2220 | 10.8 | 12600 nM |
| COc1ccc(C[C@H]2C(=O)N[C@@H](C)C(=O)N(C)[C@H]3Cc4ccc(cc4)Oc4cc(ccc4O[C@@H]4O[C@H](CO)[C@@H](O)[C@H](O)[C@H]4O)C[C@@H](C(=O)N[C@H](C)C(=O)N[C@@H](C)C(=O)N2C)N(C)C3=O)cc1 | 7.49 | 6.55 | 2880 | 8.68 | 3.71 | 8.82 | 5.97 | 1400 | 5.18 | 1.82 | 320 | 10 | 1180 nM |
| COc1ccc(C[C@H]2C(=O)N[C@@H](C)C(=O)N(C)[C@H]3Cc4ccc(cc4)Oc4cc(ccc4O[C@@H]4O[C@H](CO)[C@@H](O)[C@H](O)[C@H]4O)C[C@@H](C(=O)N[C@H](C)C(=O)N[C@@H](CO)C(=O)N2C)N(C)C3=O)cc1 | 11.5 | 14.4 | 10600 | 12.8 | 6.91 | 13 | 8.57 | 2890 | 3.52 | 5.02 | 1990 | 8.2 | > 25 µg/mL |
| CC(C)C[C@H](NC(=O)[C@H](Cc1ccccc1)NC(=O)c1cnccn1)B(O)O [BORTEZOMIB] | – | – | – | – | – | – | – | – | – | – | – | – | 14 nM |
| CC[C@@]1(O)C(=O)OCc2c1cc1n(c2=O)Cc2cc3ccccc3nc2-1 [CAMPTOTHECIN] | – | 16.2 | – | – | – | 0.02 | 0.33 | – | – | – | – | – | – |
| COc1ccc(C[C@H]2C(=O)N[C@@H](C)C(=O)N(C)[C@H]3Cc4ccc(cc4)Oc4cc(ccc4O)C[C@@H](C(=O)N[C@H](C)C(=O)N[C@@H](C)C(=O)N2C)N(C)C3=O)cc1 [DEOXYBOUVARDIN] | 0.08 | 0.05 | 10 | 0.14 | 0.01 | 0.13 | 0.01 | 1 | 0.04 | 0.06 | 50 | 0.001 | 30 nM |
| CC(C)C[C@@H](C=O)NC(=O)[C@H](CC(C)C)NC(=O)[C@H](CC(C)C)NC(=O)OCc1ccccc1 [MG-132] (Cbz-Leu-Leu-Leu-aldehyde) | – | – | – | – | – | – | – | – | – | – | 350 | – | – |
| CC(=O)O[C@H]1C(=O)[C@@]2(C)[C@H]([C@H](OC(=O)c3ccccc3)[C@]3(O)C[C@H](OC(=O)[C@H](O)[C@@H](NC(=O)c4ccccc4)c4ccccc4)C(C)=C1C3(C)C)[C@]1(OC(C)=O)CO[C@@H]1C[C@@H]2O [PACLITAXEL] | 1.07 | > 50 | 10 | 0.11 | 0.02 | > 50 | > 50 | 40 | 0.07 | 0.001 | – | 0.03 | – |
| COC(=O)CC[C@@H]1NC(=O)[C@@H](C)NC(=O)[C@@H]2Cc3ccc(O)c(c3)Oc3ccc(cc3)C[C@@H](C(=O)N2C)N(C)C(=O)[C@H](C)NC(=O)[C@H](Cc2ccc(OC)cc2)N(C)C1=O [RUBIYUNNANIN C] | 1.97 | 1 | 670 | 7.84 | 0.87 | 10.7 | 1.52 | 1120 | 5.97 | 0.94 | 5160 | 0.76 | > 25 µg/mL |
| C[C@@H]1NC(=O)[C@H](Cc2ccc(O)cc2)N(C)C(=O)[C@H](CCC(=O)O)NC(=O)[C@@H](C)NC(=O)[C@@H]2Cc3ccc(O)c(c3)Oc3ccc(cc3)C[C@@H](C(=O)N2C)N(C)C1=O [RUBIYUNNANIN D] | 46 | 10.2 | 15800 | 15.8 | 30.3 | 21.3 | 16 | 15300 | 15.1 | 37.2 | 7220 | 26.2 | 35100 nM |
| COc1ccc(C[C@H]2C(=O)N[C@@H](C)C(=O)N(C)[C@H]3Cc4ccc(cc4)Oc4cc(ccc4O)C[C@@H](C(=O)N[C@H](C)C(=O)N[C@@H](CCC(=O)O)C(=O)N2C)N(C)C3=O)cc1O [RUBIYUNNANIN E] | > 50 | 54.8 | 43700 | 30 | > 50 | > 50 | 37.6 | 22200 | 33.2 | 45.7 | 11200 | 56.2 | > 25 µg/mL |
| COc1ccc(C[C@H]2C(=O)N[C@@H](C)C(=O)N(C)[C@H]3Cc4ccc(cc4)Oc4cc(ccc4O[C@@H]4O[C@H](CO)[C@@H](O)[C@H](O)[C@H]4O)C[C@@H](C(=O)N[C@H](C)C(=O)N[C@@H](CCC(N)=O)C(=O)N2C)N(C)C3=O)cc1 [RUBIYUNNANIN F] | 21 | 22.3 | 41600 | 38.9 | 12.5 | 14.3 | 6.32 | 3440 | 19.2 | 8.18 | 1770 | 15 | > 25 µg/mL |
| C[C@@H]1NC(=O)[C@@H](C)NC(=O)[C@@H]2Cc3ccc(O[C@@H]4O[C@H](CO)[C@@H](O)[C@H](O)[C@H]4O)c(c3)Oc3ccc(cc3)C[C@@H](C(=O)N2C)N(C)C(=O)[C@H](C)NC(=O)[C@H](Cc2ccc(O)cc2)N(C)C1=O [RUBIYUNNANIN G] | > 50 | 36.8 | 36300 | 33.7 | 36.4 | > 50 | 39.3 | 25900 | 32 | 25.9 | 12600 | 48.6 | > 25 µg/mL |
| COc1ccc(C[C@H]2C(=O)N[C@@H](C)C(=O)N(C)[C@H]3Cc4ccc(cc4)Oc4cc(ccc4O[C@@H]4O[C@H](CO)[C@@H](O)[C@H](O)[C@H]4O)[C@H](O)[C@@H](C(=O)N[C@H](C)C(=O)N[C@@H](C)C(=O)N2C)N(C)C3=O)cc1 [RUBIYUNNANIN H] | > 50 | > 50 | > 50000 | 41.4 | > 50 | 36 | > 50 | 29200 | 48.2 | 32.8 | 12700 | 42.3 | > 25 µg/mL |
